For assay [1], the system named is Hepatitis C virus. Briefly: Antiviral activity against Hepatitis C virus JFH-1 J6 genotype 2a infected in human Huh7.5 cells assessed as inhibition of viral RNA replication at 10 uM by real time qRT-PCR analysis. Type of assay: functional, organism-based. The following applies: Hepacivirus hominis, subtype 2a JFH1 J6, Huh-7, TDE = time-dependent effect. The essentials:
(§1)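 J6/JFH1 RNA-transfected Huh7.5 cells held at 10 µM compound for increasing periods; HCV and host GAPDH RNA measured by real-time qRT-PCR. Triplicates, mean ± SD; T1/2 for halving viral RNA from the time-response curve.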
A general note: Real-time PCR tracks product formation cycle by cycle.

Assay [2] relates to Hepatitis C virus. As to the kind of experiment: Antiviral activity against Hepatitis C virus Con1 Bart79I genotype 1b expressing YFP infected in human Huh7.5 cells assessed as inhibition of NS5A S2204I mutant synthesis at 10 uM by FACS analysis. It counts as functional, organism-based. The following applies: Hepacivirus hominis, subtype 1b Con1 Bart79I, Huh-7, TDE = time-dependent effect. The essentials:
(§2)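 Huh7.5 cells stably carrying Bart79I-YFP subgenomic replicon (G418 selection), treated with DMSO or compound. Dose series over 5 days (120 h), or 10 M with sampling at 24, 48, 72 h. Cells washed, resuspended in PBS, and NS5A-YFP-positive cells counted by FACS. EC50 and T1/2 taken from response curves.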
(In general: A flow cytometer gives signals particle by particle.)

The test system of assay [3] is Hepatitis C virus. As to the kind of experiment: Antiviral activity against Hepatitis C virus Con1 Bart79I genotype 1b expressing YFP infected in human Huh7.5 cells assessed as time required for reducing viral core level by half at 10 uM by FACS analysis. It counts as functional, organism-based. The following applies: Hepacivirus hominis, subtype 1b Con1 Bart79I, Huh-7, in the assay text read “viral NS5A-YFP level” for “viral core level”. The essentials: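 Huh7.5 cells stably carrying Bart79I-YFP subgenomic replicon (G418 750 mg/ml selection), exposed to compound at 10 µM; cells harvested at 24, 48, 72 h, washed, resuspended in PBS, NS5A-YFP-positive cell percentage read by FACS. T1/2 taken from the time-response curve.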

Assay [4] relates to Hepatitis C virus. As to the kind of experiment: Antiviral activity against Hepatitis C virus Con1 Bart79I genotype 1b expressing YFP infected in human Huh7.5 cells assessed as inhibition of NS5A S2204I mutant synthesis after 120 hrs by FACS analysis. As to conditions: subtype 1b Con1 Bart79I. It counts as functional, organism-based. In short, it runs like this: as §2
For assay [5], the system named is Hepatitis C virus. Briefly: Antiviral activity against Hepatitis C virus Con1 Bart79I genotype 1b expressing YFP infected in human Huh7.5 cells assessed as NS5A S2204I mutant synthesis at 2 uM after 120 hrs by FACS analysis (reference value: 66%). Type of assay: functional, Hepacivirus hominis, subtype 1b Con1 Bart79I, Huh-7. The essentials:
as §2

The subject of assay [6] is Hepatitis C virus. Briefly: Antiviral activity against Hepatitis C virus Con1 Bart79I genotype 1b expressing YFP infected in human Huh7.5 cells assessed as NS5A S2204I mutant synthesis at 1 uM after 120 hrs by FACS analysis (reference value: 66%). It counts as functional, Hepacivirus hominis, subtype 1b Con1 Bart79I, Huh-7. The essentials: as §2
Assay [7] is described as follows: Ratio of antiviral activity against Hepatitis C virus Con1 Bart79I genotype 1b expressing NS5A S2204I mutant infected in human Huh7.5 cells assessed as time required for reducing viral RNA level by half to antiviral activity against Hepatitis C virus JFH-1 J6 genotype 2a infected in human Huh7.5 cells assessed as time required for reducing viral RNA level by half. Type of assay: functional, Huh-7.

The subject of assay [8] is Hepatitis C virus. As to the kind of experiment: Antiviral activity against Hepatitis C virus JFH-1 J6 genotype 2a infected in human Huh7.5 cells assessed as time required for reducing viral RNA level by half at 10 uM by real time qRT-PCR analysis. It counts as functional, organism-based. The following applies: Hepacivirus hominis, subtype 2a JFH1 J6, Huh-7. In short, it runs like this:
as §1

Assay [9] has as its system Hepatitis C virus. As to the kind of experiment: Antiviral activity against Hepatitis C virus JFH-1 J6 genotype 2a infected in human Huh7.5 cells assessed as time required for reducing viral RNA level by half at 10 uM by luciferase reporter gene assay. The following applies: Hepacivirus hominis, subtype 2a JFH1 J6, Huh-7. It counts as functional, organism-based. The essentials:
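Rluc-J6/JFH1 RNA-transfected Huh7.5 cells given 10 µM compound; renilla luciferase and cell viability measured at 24, 48, 72 h. T1/2 for halving replication taken from the time-response curve.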
In general terms: In a reporter assay the amount or activity of a reporter protein is the signal.

For assay [10], the system named is Hepatitis C virus. As to the kind of experiment: Antiviral activity against Hepatitis C virus Con1 Bart79I genotype 1b expressing YFP/NS5A S2204I mutant infected in human Huh7.5 cells assessed as inhibition of viral RNA replication after 72 hrs by real time qRT-PCR analysis. As to conditions: subtype 1b Con1 Bart79I, Huh-7, 72 h.

The record followed here is ChEMBL document CHEMBL3120069, “Chemical genetics-based discovery of indole derivatives as HCV NS5B polymerase inhibitors” (Eur J Med Chem, 2014).

In general, EC50 refers to the concentration at which the effect is half-maximal. For `C/C(=C\c1c[nH]c2ccc(C#N)cc12)C(=O)Nc1ccc(C(C)(C)C)cc1`, the inhibition entry in the assay on Hepatitis C virus [1] is “tde”; with Hepatitis C virus [2], “tde”; with Hepatitis C virus [4] (Hepacivirus hominis, Huh-7), “Dose-dependent effect”. Besides, the T1/2 was found to be 31.8 h in the assay with Hepatitis C virus [3], 17.2 h in the assay with Hepatitis C virus [8] and 16.4 h with Hepatitis C virus [9]. For the same molecule, the EC50 with Hepatitis C virus [4] (Huh-7, 120 h) was found to be 1030 nM; in the assay with Hepatitis C virus [10], 4.77 µM. Also, the values for the Activity with Hepatitis C virus [5] and in the assay with Hepatitis C virus [6] were 4.2% and 38.4%, respectively. The Ratio in assay [7] is recorded as 1.8.
